Source: PubChem BioAssay
This is a sample that favours compounds with a hit; in the whole collection about 3.1% have one here.
UHRF1 MBD2 ctr – blocks human UHRF1 binding to methylated DNA. Q96T88. UHRF1 binding to methylated oligo, TR-FRET. inhibition, % at 4.4 µM. 370,000 tested, 0.75% active. AID 687016;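 note: UHRF1 SRA domain binding a hemimethylated CpG hairpin DNA probe; 0% = median of test compound wells and 100% = reference inhibitor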
ABHD5 PLIN5 PPI – blocks binding of human ABHD5 to perilipin-5 | Q00G26+Q8WTS1 | Split G. princeps luciferase complementation, luminescence, 4 h | inhibition, % at 4 µM | 360,000 tested, 0.78% active;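 active = inhibition above the mean inhibition across every tested compound plus 3 SD, cut at about 22% in these data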;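 note: 0% = DMSO only wells and the 100% control is not disclosed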
Target sequence (Q00G26 whole entry, looked up): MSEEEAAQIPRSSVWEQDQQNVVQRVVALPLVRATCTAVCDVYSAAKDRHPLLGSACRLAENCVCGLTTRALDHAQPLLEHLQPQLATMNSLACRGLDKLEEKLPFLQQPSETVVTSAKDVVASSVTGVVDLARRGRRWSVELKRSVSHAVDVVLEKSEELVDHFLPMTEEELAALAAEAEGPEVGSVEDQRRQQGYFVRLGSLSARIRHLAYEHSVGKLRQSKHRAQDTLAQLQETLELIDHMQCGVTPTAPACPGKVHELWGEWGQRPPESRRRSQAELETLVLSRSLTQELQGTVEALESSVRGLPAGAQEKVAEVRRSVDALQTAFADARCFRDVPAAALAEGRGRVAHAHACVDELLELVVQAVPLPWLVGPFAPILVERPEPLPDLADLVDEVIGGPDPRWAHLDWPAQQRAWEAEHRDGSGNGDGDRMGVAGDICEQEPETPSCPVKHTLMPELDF
Target sequence (Q8WTS1 whole entry, looked up): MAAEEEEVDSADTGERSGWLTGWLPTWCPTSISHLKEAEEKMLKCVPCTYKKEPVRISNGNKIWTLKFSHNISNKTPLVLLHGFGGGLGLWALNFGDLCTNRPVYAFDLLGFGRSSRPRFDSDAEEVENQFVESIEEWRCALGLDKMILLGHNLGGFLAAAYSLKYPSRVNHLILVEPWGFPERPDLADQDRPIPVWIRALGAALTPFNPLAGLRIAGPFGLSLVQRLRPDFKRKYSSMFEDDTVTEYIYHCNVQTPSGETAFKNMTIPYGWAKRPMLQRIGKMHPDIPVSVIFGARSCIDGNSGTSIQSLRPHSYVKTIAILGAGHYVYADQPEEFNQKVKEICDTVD
LEDGF integ inh – blocks HIV-1 LEDGF/p75-dependent DNA integration. TR-FRET IN-LEDGF/p75 DNA integration, Eu/Cy5. inhibition, % at 3.7 µM. 370,000 tested, 0.64% active. AID 743269;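 active = inhibition above the screen-wide mean plus 3 SD, cut at about 13% in these data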;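 note: signal is the Cy5 over europium emission ratio at 671 and 618 nm; 0% = plate median of compound wells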
RBBP9 inh – blocks human serine hydrolase RBBP9; inhibition, % at 7.94 µM; recombinant RBBP9, FP-Rh probe fluorescence polarization; 220,000 tested, 0.2% active; O75884; AID 1515;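 active = inhibition above the campaign mean of all tested compounds plus 3 SD, cut at about 14% in these data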;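 note: plate controls were DMSO wells with RBBP9 for no effect and wells lacking RBBP9 protein for full effect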
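Measured by: FP readout at 525/598 nm; material: recombinant human RBBP9; also added: Serine-hydrolase probe FP-Rh, 375 nM pre-mixing; medium: Tris buffer pH 8.0, NaCl, Pluronic; replication: one well per compound; doses: one concentration, 7.94 µM nominal, 0.794% DMSO; timing: preincubation 30 min plus labeling 45 min at 25 °C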
PRMT1 inh – blocks human protein arginine methyltransferase 1. recombinant PRMT1, activity-based probe fluorescence polarization. inhibition, % at 2.79 µM. AID 652257. 370,000 tested, 1.3% active. Q99873;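 active = inhibition above about 21% made by adding two undisclosed values, limit read from the data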
MBD2 inh – blocks human MBD2 binding to methylated DNA. AID 686964. inhibition, % at 4.4 µM. 370,000 tested, 0.31% active. TR-FRET, MBD2 binding to methylated oligonucleotide; in the data active = inhibition above about 13%
UHRF1 DNA bind – UHRF1 methyl-oligo binding inhibition as MBD2 counter-screen. shares compounds with MBD2 inh. UHRF1 binding to methylated oligonucleotide, TR-FRET. 1,000 tested, 25% active. inhibition, % at 4.4 µM;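 note: UHRF1 SRA domain binding a labeled hemimethylated CpG hairpin DNA; 0% = vehicle only and 100% = reference inhibitor with vehicle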
MBD2 DBD conf – MBD2-DBD methyl-DNA binding inhibition, TR-FRET confirmation. 1,000 tested, 26% active. TR-FRET MBD2-DBD binding to methylated oligonucleotide. inhibition, % at 4.4 µM. shares compounds with MBD2 inh; in the data active = inhibition above about 14%
Starred values were filed as active, the others as inactive; nt = no result given. Cut-off read from the data, not from the text of the source, unless noted: active = inhibition above about 21%; inactive = the rest.

SMILES	UHRF1 MBD2 ctr	ABHD5 PLIN5 PPI	LEDGF integ inh	RBBP9 inh	PRMT1 inh	MBD2 inh	UHRF1 DNA bind	MBD2 DBD conf
O=C(O)CSC1CC(=O)N(c2ccc(Cl)cc2)C1=O (stereo not drawn)	1	10	1	-14	13	-3	nt	nt
COc1ccc(Cn2c(=O)[nH]c3cc(OC)c(OC)cc3c2=O)cc1	31*	5	1	-10	8	17*	6	3
COC(=O)c1cc(-c2ccc(Cl)s2)c(=O)n2c1CCC2	-2	nt	1	nt	0	-2	nt	nt
CCCCCC(=O)NC1CCCCN(Cc2cccc(Cl)c2)C1=O (stereo not drawn)	2	nt	4	nt	-1	-6	nt	nt
NS(=O)(=O)c1ccc(CCNC(=O)CCS(=O)(=O)c2ccc(Br)cc2)cc1	29*	-6	0	nt	-2	17*	44*	30*
COc1cccc(/C=C/C(=O)c2ccc3c(c2)OCO3)c1OC	nt	4	nt	nt	nt	nt	nt	nt
CCN(CC)CCOc1ccc2c(c1)C(=NO)c1cc(OCCN(CC)CC)ccc1-2	54*	1	-2	-14	-2	41*	62*	47*
CCC(=O)Nc1ccc(C(=O)OCc2ccccc2)cc1	0	5	-1	-5	1	-1	nt	nt
O=C(O)CC(NC(=O)COc1ccc(Cl)cc1Cl)C(=O)O (stereo not drawn)	1	-1	-2	2	2	26*	5	2
CN1C2=N[C@@H](c3ccccc3)CC(=O)N2/C(=C\c2ccccc2)[C@H]1c1ccccc1	31*	nt	12	nt	2	22*	9	8
CCOC(=O)Cn1cc(CN2CCS(=O)(=O)N(Cc3ccccc3)C(C(=O)OC)C2)nn1 (stereo not drawn)	16	nt	-3	nt	-1	14*	9	4
COc1ccccc1CCn1cnc(-c2cccc(F)c2)c1C(C)C	-1	nt	1	nt	1	2	nt	nt
C[C@H](O)[C@@H]1CN2CCc3c([nH]c4cccc(-c5ccccc5)c34)[C@@H]2C[C@@H]1N(C)C(=O)Nc1ccccc1	-2	nt	-1	nt	2	-7	nt	nt
O=C(COC(=O)c1ccccc1O)Nc1cccc2ccccc12	17	5	-1	nt	0	14*	9	2
NCc1cc2c3c(c1)CCCN3CCC2	16	3	1	nt	14	18*	17	15*
COC(=O)C(C[N+](=O)[O-])C1=C(O)CC(C)(C)CC1=O (stereo not drawn)	-8	nt	1	nt	12	-3	nt	nt
O=C1CCCN1CC(O)CS(=O)(=O)Cc1ccc(Cl)c(Cl)c1 (stereo not drawn)	4	5	-1	nt	4	16*	7	3
COc1ccc(NC(=O)N(C)C[C@@H]2OCCCC[C@@H](C)Oc3ccc(NS(C)(=O)=O)cc3C(=O)N([C@H](C)CO)C[C@@H]2C)cc1	-1	nt	-2	nt	5	-3	nt	nt
O=C(NCc1ccccc1Cl)C1CCN(S(=O)(=O)N2CCCCC2)CC1	25*	-3	-1	-6	4	20*	4	1
COc1ccc(/C=C2/C(=O)N(c3ccccc3)N=C2C)cc1Br	14	-22	1	nt	4	15*	6	1
Nc1nc(SCC(=O)N2CCN(c3ccc(F)cc3)CC2)n[nH]1	1	6	3	nt	-4	48*	4	3
COc1cccc(/C=N/NC(=O)CCc2n[nH]c(=O)[nH]c2=O)c1O	-4	2	-5	-6	0	-4	nt	nt
COc1ccc(-c2cc(C(=O)NN=Cc3ccc(C)s3)[nH]n2)cc1	-3	nt	-4	nt	7	7	nt	nt
O=C(O)c1cccc2c3c([nH]c12)CCCC3	0	4	-3	nt	3	18*	5	2
OCCCNc1c2ccccc2nc2ccccc12	28*	3	8	nt	-2	31*	33*	34*
SMILES	UHRF1 MBD2 ctr	ABHD5 PLIN5 PPI	LEDGF integ inh	RBBP9 inh	PRMT1 inh	MBD2 inh	UHRF1 DNA bind	MBD2 DBD conf
CN1CCn2cnc(C(=O)Nc3ccc(CNC(=O)OC(C)(C)C)cc3)c2C1=O	25*	5	1	nt	6	15*	6	3
COc1ccc(CNC(=O)CCS(=O)(=O)c2ccc3c(c2)oc(=O)n3C)cc1	1	-4	-1	nt	-3	39*	5	3
Cc1cnn(-c2cc(Oc3ccccc3)ncn2)c1	1	-4	0	-6	-1	16*	1	4
Nc1nc(Sc2ccc(C(F)(F)F)cc2[N+](=O)[O-])n[nH]1	-1	2	-1	3	0	3	nt	nt
Cc1cccc(CN2CCN(C3CN(Cc4cn(Cc5cccc(C(F)(F)F)c5)nn4)S(=O)(=O)C3)CC2)c1 (stereo not drawn)	18	-1	3	nt	-2	14*	7	11
O=C(NCc1cccc(Cl)c1)c1ccc(-n2ccnc2)c2ccoc12	22*	8	0	nt	6	14*	7	8
CC(=O)Nc1ccc2c(c1)ncn2C1CCCCC1	-2	3	-1	-12	2	34*	3	2
O=C(Cn1cnc2cc([N+](=O)[O-])ccc2c1=O)N(Cc1ccccc1)C1CCS(=O)(=O)C1 (stereo not drawn)	1	1	2	5	-6	1	nt	nt
CN(Cc1ccco1)C(=O)c1cccc2c1C(=O)N(Cc1cccnc1)C2	-2	nt	6	nt	-3	2	nt	nt
COC(=O)C1CCN(C(c2cccs2)c2sc3nc(C)nn3c2O)CC1 (stereo not drawn)	10	-11	-2	-8	-1	19*	1	2
COc1ccc(NC(=O)N(CCc2c(C)[nH]c3ccccc23)Cc2cccs2)cc1OC	3	nt	-2	nt	4	2	nt	nt
O=C(NC1=N[C@@]2(C=C3CCCCC3n3c(=O)n(-c4ccccc4)c(=O)n32)[C@H](Cc2ccccc2)N1Cc1ccccc1)c1ccccc1 (stereo partly drawn)	1	nt	2	nt	1	-6	nt	nt
C[C@H]1CN([C@@H](C)CO)C(=O)Cc2cc(NC(=O)C3CC3)ccc2O[C@H]1CN(C)Cc1ccc(Oc2ccccc2)cc1	2	-6	-1	nt	-2	17*	4	0
